Laboratory results reported in paper PMC12137120 (Nature, 2025).
Where a chain is given by its changes, count along the chain named.

Assays:
SHOC2(G290A)–NRAS(Q61R) = target: T1, SHOC2(G290A)–NRAS(Q61R) (Homo sapiens, UniProt Q9UQ13, G290A); assay: TR-FRET assay with resistant mutant SHOC2; format: binding
T1 sequence (Q9UQ13 1-582 G290A): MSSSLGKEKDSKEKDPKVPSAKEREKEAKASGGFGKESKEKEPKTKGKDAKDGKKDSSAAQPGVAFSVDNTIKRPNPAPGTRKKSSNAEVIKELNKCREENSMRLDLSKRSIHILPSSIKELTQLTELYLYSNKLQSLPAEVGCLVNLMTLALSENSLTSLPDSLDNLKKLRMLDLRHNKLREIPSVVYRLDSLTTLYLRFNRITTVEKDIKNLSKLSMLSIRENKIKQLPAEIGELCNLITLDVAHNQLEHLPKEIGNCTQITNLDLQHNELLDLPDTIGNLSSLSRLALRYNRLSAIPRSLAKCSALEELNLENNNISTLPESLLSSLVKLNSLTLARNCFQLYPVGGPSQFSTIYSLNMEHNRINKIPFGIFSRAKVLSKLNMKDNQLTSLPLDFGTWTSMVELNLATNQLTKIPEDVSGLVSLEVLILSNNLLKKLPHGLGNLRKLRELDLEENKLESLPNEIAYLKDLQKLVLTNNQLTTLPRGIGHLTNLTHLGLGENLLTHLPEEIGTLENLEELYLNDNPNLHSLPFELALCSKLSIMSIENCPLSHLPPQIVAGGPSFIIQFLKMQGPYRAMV

SHOC2(WT)–NRAS(Q61K) = target: T2, SHOC2(WT)–NRAS(Q61K) (Homo sapiens, UniProt Q9UQ13); assay: SHOC2–NRAS; format: cell-based
T2 sequence (Q9UQ13 1-582): T1 sequence (Q9UQ13 1-582 G290A) with A290G
Summary of the method: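 Monoclonal HEK 293T lines stably expressed full-length SHOC2–SmBiT with LgBiT–NRAS(Q61K); a SmBiT–128-aa linker–LgBiT line served as control. Cells were kept in DMEM with 10% FCS. 20,000 cells per well were seeded in medium with 0.1% FCS and held 2 h at 37 °C. Test compound was given for 4 h (seven-point 1:3, 30 µM to 40 nM). Medium was then replaced with phenol-red-free Opti-MEM plus NanoGlo Live substrate (1:60). n = 3 biological samples.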

GTP-loaded RAS = assay: Active RAS pull-down assay; format: cell-based, human; details: Mel Juso and A375 cells, 30 µM, 2 h and 4 h
Summary of the method: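 Cells were treated with 30 µM test compound or DMSO for 2 h and 4 h, then lysed per the kit. 400 µg lysate was rotated with Raf-RBD beads for 1 h at 4 °C. Bound protein was eluted in 2× Laemmli buffer, boiled 5 min at 95 °C and immunoblotted alongside total lysates. Two independent experiments were run.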

SHOC2(G290A)–NRAS(Q61K) = target: T3, SHOC2(G290A)–NRAS(Q61K) (Homo sapiens, UniProt Q9UQ13, G290A); assay: SHOC2; format: cell-based
T3 sequence (Q9UQ13 1-582 G290A): T1 sequence (Q9UQ13 1-582 G290A)
Summary of the method: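 HEK 293T cells were plated at 20,000 per well and incubated overnight at 37 °C, 5% CO2. They were then transiently transfected with SHOC2(G290A)–SmBiT and LgBiT–NRAS(Q61K) and incubated overnight again. Test compound was added for 4 h as a seven-point 1:3 series from 10 µM […], from stock in DMSO/H2O 90:10. NanoGlo Live substrate (1:60 in phenol-red-free Opti-MEM) was then added.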

A375 cells [1] = assay: Incucyte 3D cell proliferation; format: cell-based, human; details: BRAF(V600E) melanoma A375; twice-a-week treatment, 30 µM
Summary of the method: (§1)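 Cells were seeded in sextuplicate in ultralow-attachment round-bottom plates in 10% FCS medium, spun 3 min at 200g and left 24 h to form spheroids or aggregates. They were dosed with 30 µM test compound or DMSO twice weekly at 37 °C, 5% CO2, and imaged by Incucyte every 6 h for three weeks at ×10. Data are mean ± s.d., n = 6; two independent experiments.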

SHOC2–NRAS(Q61R) = target: T4, SHOC2–NRAS(Q61R) (Homo sapiens, UniProt Q9UQ13); assay: TR-FRET competitive binding assay SHOC2–NRAS Q61R:GTP; details: versus (R)-5
T4 sequence (Q9UQ13 1-582): T1 sequence (Q9UQ13 1-582 G290A) with A290G

[2] = system: RAS mutant and RAS WT cell lines; assay: Incucyte 3D cell proliferation, panel of RAS mutant and RAS WT cell lines; format: cell-based, human; details: 30 µM
Summary of the method: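 For spheroid or aggregate formation, cells were seeded in sextuplicate in ultralow-attachment round-bottom plates in 10% FCS medium, centrifuged 3 min at 200g and left 24 h. They were treated with 30 µM test compound or DMSO at 37 °C, 5% CO2, and imaged on an Incucyte every 6 h for three weeks at ×10.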

[3] = system: RAS mutant and wild-type cell lines; assay: Immunoblot of MAPK signalling in a panel of RAS mutant and wild-type cell lines; format: cell-based, human; details: 4 h, 30 µM
SHOC2 (80–582) = target: T5, SHOC2 (80–582) (Homo sapiens, UniProt Q9UQ13); assay: SPR to assess affinity of low-molecular-weight ligands on immobilized SHOC2; format: binding; details: versus (R)-5
T5 sequence (Q9UQ13 80-582): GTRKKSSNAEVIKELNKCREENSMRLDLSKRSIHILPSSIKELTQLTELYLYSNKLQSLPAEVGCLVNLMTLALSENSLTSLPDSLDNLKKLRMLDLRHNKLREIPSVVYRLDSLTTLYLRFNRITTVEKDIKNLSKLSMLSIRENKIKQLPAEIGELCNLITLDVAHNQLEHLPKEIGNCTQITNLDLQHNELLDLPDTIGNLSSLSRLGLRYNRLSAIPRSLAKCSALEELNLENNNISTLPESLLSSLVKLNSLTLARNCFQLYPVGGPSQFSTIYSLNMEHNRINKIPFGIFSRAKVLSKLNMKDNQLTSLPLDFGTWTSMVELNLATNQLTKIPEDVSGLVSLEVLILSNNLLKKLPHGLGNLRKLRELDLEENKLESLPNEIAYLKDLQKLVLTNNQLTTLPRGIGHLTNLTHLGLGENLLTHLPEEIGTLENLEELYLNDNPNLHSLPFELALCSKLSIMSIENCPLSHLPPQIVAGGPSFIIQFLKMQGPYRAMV

Mel Juso cell line = assay: RNA-seq global transcriptome analysis; format: cell-based, human; details: 4 h and 24 h, 30 µM and 100 µM
MELJUSO cells [4] = assay: Incucyte 3D cell proliferation; format: cell-based, human; details: RAS(Q61L) melanoma MELJUSO; twice-a-week treatment, 30 µM
Summary of the method: as §1

A375 cells [5] = assay: Immunoblot of MAPK signalling; format: cell-based, human; details: BRAF(mut) melanoma cells A375, 30 µM, time course
Summary of the method: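 A375 cells got 30 µM test compound and were collected at several time points. They were cleared at 13,000 rpm, 4 °C, 20 min, protein was quantified by BCA, and samples were immunoblotted. Two independent experiments were run.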

MELJUSO cells [6] = assay: Immunoblot of MAPK signalling; format: cell-based, human
Summary of the method: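 MELJUSO cells were treated either with increasing doses for 24 h or with 30 µM over a time course. Lysis was in 1% Triton X-100/Tris-HCl pH 7.4/NaCl/EDTA buffer with phosphatase and protease inhibitors, then clearing at 13,000 rpm, 4 °C, 20 min and BCA protein assay. Immunoblots of the time course were quantified by densitometry as pCRAF/CRAF and pERK/ERK. Two independent experiments were run.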

| activity in SHOC2(G290A)–NRAS(Q61R) TR-FRET (SHOC2(G290A)–NRAS(Q61R)) | activity in SHOC2(WT)–NRAS(Q61mut) NanoBiT assay (SHOC2(WT)–NRAS(Q61K)) | activity in SHOC2(G290A)–NRAS(Q61mut) NanoBiT assay (SHOC2(G290A)–NRAS(Q61K)) | fold higher potency in TR-FRET assay (SHOC2–NRAS(Q61R)) | fold higher potency in SPR assay (SHOC2 (80–582)) | Structure (SMILES) | RAS–GTP loading (GTP-loaded RAS) | 3D cell proliferation (A375 cells [1]) | 3D proliferation in wild-type RAS settings ([2]; including EGFRΔex19 cells) | 3D proliferation of RAS mutant models ([2]; prolonged treatment) | MAPK signalling in EGFRΔex19 cells [3] | MAPK signalling in wild-type RTK/RAS or BRAF(V600E) mutant cell lines [3] | MAPK signalling in RAS mutant settings ([3]; Q61L, G12D and G12C mutant conditions) | transcriptome changes, RAS/MAPK-associated genes (Mel Juso cell line) | 3D cell proliferation (MELJUSO cells [4]) | pERK or pMEK inhibition (A375 cells [5]) | inhibited CRAF (phospho-S259) levels (MELJUSO cells [6]; MELJUSO, 30 µM, time course) | MEK and ERK phosphorylation (MELJUSO cells [6]; NRAS(Q61mut) melanoma cells MELJUSO, 24 h increasing doses) | MAPK signalling in all cell models tested [3] |
| --- | --- | --- | --- | --- | --- | --- | --- | --- | --- | --- | --- | --- | --- | --- | --- | --- | --- | --- |
| fully abolish compound 6 activity | selective displacement | no activity | 10 fold | 10 fold | CC(C)(C(=O)O)[C@H](NC(=O)Cc1cccc(I)c1)c1ccc2oc(=O)[nH]c2c1 [Compound 6, (R)-3-(2-(3-iodophenyl)acetamido)-2,2-dimethyl-3-(2-oxo-2,3-dihydrobenzo[d]oxazol-5-yl)propanoic acid] | unaffected | but not of BRAF(V600E) | none | anti-proliferative effects | only minor effects | no detectable effect | downregulated MAPK signalling | dose-dependent and time-dependent modulation | suppressed the cell proliferation | did not show any pERK or pMEK inhibition | increased levels | dose-dependent inhibition | – |
| – | no activity | – | – | – | CC(C)(C(=O)O)[C@@H](NC(=O)Cc1cccc(I)c1)c1ccc2oc(=O)[nH]c2c1 [Compound 7, (S)-3-(2-(3-iodophenyl)acetamido)-2,2-dimethyl-3-(2-oxo-2,3-dihydrobenzo[d]oxazol-5-yl)propanoic acid] | – | – | – | – | – | – | – | no significant changes | – | – | – | – | inert |
